Test results published in ChEMBL document CHEMBL1135709, “2,6-Di(omega-aminoalkyl)-2,5,6,7-tetrahydropyrazolo[3,4,5-mn]pyrimido[5,6,1-de]acridine-5,7-diones: novel, potent, cytotoxic, and DNA-binding agents” (J Med Chem, 2002).
pIC50: −log10 of the molar value.

Experiments:
MCF7 [1] = assay: Percent growth of NCI cell line, breast: MCF-7 exposed for 48 hr at 10e-4 concentration; type: functional, Homo sapiens
Method in brief: (§1)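 NCI panel cell lines exposed 48 h to 10^-8, 10^-6 and 10^-4 M drug; read-out is percent growth at each concentration.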

[2] = Percent growth of NCI cell line, leucemia K562 exposed for 48 hr at 10e-4 concentration; type: functional, Homo sapiens; method in brief: as §1
[3] = Percent growth of NCI cell line, leucemia K562 exposed for 48 hr at 10e-8 concentration; type: functional, Homo sapiens; method in brief: as §1
LoVo [4] = assay: Cytotoxicity activity on LoVo human adenocarcinoma cell line after 1 hr of drug exposure; type: functional, cell-based
Method in brief: (§2)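 LoVo (sensitive) and LoVo/Dx (resistant) human colon adenocarcinoma cells seeded at 2.5 × 10^5 cells/mL medium; drug solutions added to culture. IC50 = drug concentration inhibiting cell growth by 50%, assays in triplicate.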

LoVo [5] = assay: Cytotoxicity activity on LoVo/Dx human adenocarcinoma cell line after 144 hr of drug exposure; type: functional, cell-based
Method in brief: (§3)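 LoVo (sensitive) and LoVo/Dx (resistant) human colon adenocarcinoma cells seeded at 2.5 × 10^5 cells/mL medium; drug solutions added to culture.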

HCT-15 [6] = assay: Percent growth of NCI cell line, colon: HCT-15 exposed for 48 hr at 10e-8 concentration; type: functional, Homo sapiens; method in brief: as §1
DU-145 [7] = assay: Percent growth of NCI cell line, prostate: DU-145 exposed for 48 hr at 10e-8 concentration; type: functional, Homo sapiens; method in brief: as §1
NCI-H460 [8] = assay: Percent growth of NCI cell line, lung-nsc: NCI-H460 exposed for 48 hr at 10e-8 concentration; type: functional, Homo sapiens; method in brief: as §1
HCT-15 [9] = assay: Percent growth of NCI cell line, colon: HCT-15 exposed for 48 hr at 10e-6 concentration; type: functional, Homo sapiens; method in brief: as §1
Calf thymus DNA = assay: CT-DNA binding required to produce a 50% drop in fluorescence of DNA-bound ethidium.; type: nucleic-acid assay; details: Bos taurus
Method in brief: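 Ethidium displacement from calf thymus DNA in 10 mM Na2HPO4, 10 mM NaH2PO4, 1 mM EDTA, pH 7.0, containing 1.26 μM ethidium bromide and 1 μM CT-DNA. Drug added serially from ~5 mM DMSO stock; 20 °C; fluorescence excitation 546 nm, emission 595 nm. C50 = drug concentration lowering DNA-bound ethidium fluorescence by 50%, mean of three determinations.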

SNB-19 [10] = assay: Percent growth of NCI cell line, CNS: SNB-19 exposed for 48 hr at 10e-8 concentration; type: functional, Homo sapiens; method in brief: as §1
LOX IMVI [11] = assay: Percent growth of NCI cell line, melanoma: LOX IMVI exposed for 48 hr at 10e-8 concentration; type: functional, Homo sapiens; method in brief: as §1
786-0 [12] = assay: Percent growth of NCI cell line, renal: 786-0 exposed for 48 hr at 10e-4 concentration; type: functional, Homo sapiens; method in brief: as §1
SNB-19 [13] = assay: Percent growth of NCI cell line, CNS: SNB-19 exposed for 48 hr at 10e-6 concentration; type: functional, Homo sapiens; method in brief: as §1
DU-145 [14] = assay: Percent growth of NCI cell line, prostate: DU-145 exposed for 48 hr at 10e-4 concentration; type: functional, Homo sapiens; method in brief: as §1
NCI-H460 [15] = assay: Percent growth of NCI cell line, lung-nsc: NCI-H460 exposed for 48 hr at 10e-4 concentration; type: functional, Homo sapiens; method in brief: as §1
LoVo [16] = assay: Cytotoxicity activity on LoVo/Dx human adenocarcinoma cell line after 1 hr of drug exposure; type: functional, cell-based; method in brief: as §2
LOX IMVI [17] = assay: (§4) Percent growth of NCI cell line, melanoma: LOX IMVI exposed for 48 hr at 10e-4 concentration; type: functional, Homo sapiens; method in brief: as §1
DU-145 [18] = assay: Percent growth of NCI cell line, prostate: DU-145 exposed for 48 hr at 10e-6 concentration; type: functional, Homo sapiens; method in brief: as §1
MCF7 [19] = assay: Percent growth of NCI cell line, breast: MCF-7 exposed for 48 hr at 10e-8 concentration; type: functional, Homo sapiens; method in brief: as §1
MCF7 [20] = assay: Percent growth of NCI cell line, breast: MCF-7 exposed for 48 hr at 10e-6 concentration; type: functional, Homo sapiens; method in brief: as §1
LOX IMVI [21] = assay: (§5) Percent growth of NCI cell line, melanoma: LOX IMVI exposed for 48 hr at 10e-6 concentration; type: functional, Homo sapiens; method in brief: as §1
[22] = Percent growth of NCI cell line, leucemia K562 exposed for 48 hr at 10e-6 concentration; type: functional, Homo sapiens; method in brief: as §1
SNB-19 [23] = assay: Percent growth of NCI cell line, CNS: SNB-19 exposed for 48 hr at 10e-4 concentration; type: functional, Homo sapiens; method in brief: as §1
LoVo [24] = assay: Cytotoxicity activity on LoVo human adenocarcinoma cell line after 144 hr of drug exposure; type: functional, cell-based; method in brief: as §3
OVCAR-4 [25] = assay: Percent growth of NCI cell line, ovarian: OVCAR-4 exposed for 48 hr at 10e-4 concentration; type: functional, Homo sapiens; method in brief: as §1
786-0 [26] = assay: Percent growth of NCI cell line, renal: 786-0 exposed for 48 hr at 10e-6 concentration; type: functional, Homo sapiens; method in brief: as §1
HT-29 = assay: In vitro cytotoxic potency against HT-29 (human colon adenocarcinoma) cell line.; type: functional, cell-based
OVCAR-4 [27] = assay: Percent growth of NCI cell line, ovarian: OVCAR-4 exposed for 48 hr at 10e-6 concentration; type: functional, Homo sapiens; method in brief: as §1
OVCAR-4 [28] = assay: Percent growth of NCI cell line, ovarian: OVCAR-4 exposed for 48 hr at 10e-8 concentration; type: functional, Homo sapiens; method in brief: as §1
NCI-H460 [29] = assay: Percent growth of NCI cell line, lung-nsc: NCI-H460 exposed for 48 hr at 10e-6 concentration; type: functional, Homo sapiens; method in brief: as §1
HCT-15 [30] = assay: Percent growth of NCI cell line, colon: HCT-15 exposed for 48 hr at 10e-4 concentration; type: functional, Homo sapiens; method in brief: as §1
786-0 [31] = assay: Percent growth of NCI cell line, renal: 786-0 exposed for 48 hr at 10e-8 concentration; type: functional, Homo sapiens; method in brief: as §1
[32] = as §4; type: functional, Homo sapiens; method in brief: as §1
[33] = as §5; type: functional, Homo sapiens; method in brief: as §1

SMILES | Growth (MCF7 [1]) [%] | Growth [2] [%] | Growth [3] [%] | pIC50 (LoVo [4]) | pIC50 (LoVo [5]) | Growth (HCT-15 [6]) [%] | Growth (DU-145 [7]) [%] | Growth (NCI-H460 [8]) [%] | Growth (HCT-15 [9]) [%] | C50 (Calf thymus DNA) [µM] | Growth (SNB-19 [10]) [%] | Growth (LOX IMVI [11]) [%] | Growth (786-0 [12]) [%] | Growth (SNB-19 [13]) [%] | Growth (DU-145 [14]) [%] | Growth (NCI-H460 [15]) [%] | pIC50 (LoVo [16]) | Growth (DU-145 [18]) [%] | Growth (MCF7 [19]) [%] | Growth (MCF7 [20]) [%] | other results
CN(C)CCn1c(=O)c2ccc3c4c(nn3CCN(C)C)c3cc(O)ccc3n(c1=O)c24 | -64 | -66 | 84 | 6.66 | 6.77 | 85 | 71 | 71 | 21 | 0.056 | 65 | 63 | -82 | -1 | -50 | -74 | 7.10 | 0 | 60 | -17 | Growth (LOX IMVI [17]): -79%; Growth (LOX IMVI [21]): -48%; Growth [22]: 7%; Growth (SNB-19 [23]): -72%; pIC50 (LoVo [24]): 7.96; Growth (OVCAR-4 [25]): -60%; Growth (786-0 [26]): -11%; pIC50 (HT-29): 7.41; Growth (OVCAR-4 [27]): -19%; Growth (OVCAR-4 [28]): 70%; Growth (NCI-H460 [29]): -23%; Growth (HCT-15 [30]): -68%; Growth (786-0 [31]): 43%
CN(C)CCn1c(=O)c2ccc3c4c(nn3CCN(C)C)c3ccccc3n(c1=O)c24 | -95 | -67 | 61 | 6.54 | 8.41 | 48 | 60 | 30 | -29 | 0.0018 | 66 | 65 | -90 | -3 | -37 | -79 | 7.10 | -16 | 63 | -41 | Growth (LOX IMVI [17]): -93%; Growth (LOX IMVI [21]): -32%; Growth [22]: -27%; Growth (SNB-19 [23]): -41%; pIC50 (LoVo [24]): 7.92; Growth (OVCAR-4 [25]): -56%; Growth (786-0 [26]): -42%; pIC50 (HT-29): 7.43; Growth (OVCAR-4 [27]): -36%; Growth (OVCAR-4 [28]): 51%; Growth (NCI-H460 [29]): -44%; Growth (HCT-15 [30]): -85%; Growth (786-0 [31]): 27%
CN(C)CCn1c(=O)c2ccc3c4c(nn3CCN(C)C)c3cc([N+](=O)[O-])ccc3n(c1=O)c24 | -93 | -38 | 82 | 6.28 | 7.89 | 68 | 82 | 47 | -4 | 0.07 | 75 | 79 | -99 | 2 | -94 | -94 | 6.72 | -16 | 81 | -12 | Growth (LOX IMVI [17]): -89%; Growth (LOX IMVI [21]): 5%; Growth [22]: 6%; Growth (SNB-19 [23]): -93%; pIC50 (LoVo [24]): 7.80; Growth (OVCAR-4 [25]): -96%; Growth (786-0 [26]): -25%; pIC50 (HT-29): 9.01; Growth (OVCAR-4 [27]): -55%; Growth (OVCAR-4 [28]): 57%; Growth (NCI-H460 [29]): -19%; Growth (HCT-15 [30]): -89%; Growth (786-0 [31]): 36%
CN(C)CCn1c(=O)c2ccc3c4c(nn3CCN(C)C)c3cc(N)ccc3n(c1=O)c24 | -65 | -15 | 45 | 6.89 | 7.80 | 54 | 59 | 16 | -25 | 0.0009 | 43 | 47 | -95 | -14 | -67 | -64 | 6.26 | -11 | 62 | -6 | Growth [32]: -50%; Growth [33]: -28%; Growth [22]: 7%; Growth (SNB-19 [23]): -69%; pIC50 (LoVo [24]): 9.28; Growth (OVCAR-4 [25]): -51%; Growth (786-0 [26]): -44%; pIC50 (HT-29): 8.43; Growth (OVCAR-4 [27]): -47%; Growth (OVCAR-4 [28]): 55%; Growth (NCI-H460 [29]): -28%; Growth (HCT-15 [30]): -75%; Growth (786-0 [31]): 23%
